Measurements from paper PMC6660019 (ACS catalysis, 2019).
Read-outs that look alike come from different tables or passages of the source.

Assays:
[1] = target: T1, LmbB2 (Streptomyces lincolnensis, UniProt Q54355); test: EPR analysis of the ferrous LmbB2-nitrosyl; details: 20 mM ligand; for gave (average g value) of E-NO· complex after addition of ligand: 50 K, E-NO· alone gave = 2.030; for EPR spectroscopic change compared with E-NO· alone: negative controls
In short: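 His6-tagged LmbB2 expressed in E. coli BL21(DE3) with δ-aminolevulinic acid and ferrous ammonium sulfate, then Ni-affinity purified. 200 µM argon-saturated enzyme reduced anaerobically with 1 mM sodium dithionite, then exposed to excess NO from diethylamine NONOate in a sealed O2-free vial. Phenolic ligands added at 20 mM final. Samples frozen in liquid nitrogen. X-band EPR at 9.4 GHz, 100 kHz modulation, 50 K, 0.05 mW.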

[2] = target: T1, LmbB2; test: Isothermal titration calorimetry; assay type: binding
[3] = target: T1, LmbB2; assay type: biochemical
[4] = target: T1, LmbB2; test: Oxygen production; assay type: biochemical; details: substrate concentration exceeding 200 µM, 1 mM H2O2
[5] = target: T1, LmbB2; test: LmbB2 catalytic reaction with H2O2, product analysis by HPLC; assay type: biochemical; details: after normalizing for the percentage of substrate conversion
[6] = ITC, 100 mM KPi, 50 mM NaCl, pH 8, 20 °C
[7] = ^18O-enriched H2O2 (≥ 90% ^18O), normal water
[8] = ^18O-enriched water (88% ^18O), normal H2O2
[9] = ^18O-enriched water (88% ^18O), normal H2O2, listed as Tyrosine
[10] = ^18O-enriched H2O2 (≥ 90% ^18O), normal water, listed as 3-Fluoro-L-tyrosiTane
[11] = ^18O-enriched water (88% ^18O), normal H2O2, listed as 3-Fluoro-L-tyrosiTane

COc1ccc(C[C@H](N)C(=O)O)cc1 [compound 3, O-methyl-L-tyrosine]
gave (average g value) of E-NO· complex after addition of ligand [1]: 2.026 | Kd [2, 6]: 1290 ± 140 µM

N[C@@H](Cc1ccc(O)cc1)C(=O)O [compound 1, L-tyrosine]
Hydroxylation product ^16O/^16O [3, 7]: 7.2 ± 0.3% | Hydroxylation product ^16O/^18O [3, 7]: over 90% | Hydroxylation product ^16O/^18O ([3]; ^18O-enriched H2O2 (≥ 90% ^18O), normal water, listed as Tyrosine): 92.8 ± 0.3% | Hydroxylation product ^16O/^16O [3, 8]: 87.7% | Hydroxylation product ^16O/^18O [3, 8]: 11.2% | Hydroxylation product ^18O/^18O [3, 8]: 1.0 ± 0.1% | Hydroxylation product ^16O/^16O [3, 9]: 87.7 ± 0.9% | Hydroxylation product ^16O/^18O [3, 9]: 11.2 ± 0.8% | gave (average g value) of E-NO· complex after addition of ligand [1]: 2.027 | Kd [2]: 1.35 ± 0.03 µM | rate of oxygen formation [4]: zero

N[C@@H](Cc1ccccc1)C(=O)O [compound 2, L-phenylalanine]
gave (average g value) of E-NO· complex after addition of ligand [1]: 2.027 | Kd [2]: 318 ± 8 µM

N[C@@H](Cc1ccc(O)c(Cl)c1)C(=O)O [compound 6, 3-chloro-L-tyrosine]
ratio of 1a formation among substrates 5, 6 and 7 [5]: 1.3 | Kd [2]: 346 ± 2 µM

Cc1ccc(O)cc1 [p-cresol]
EPR spectroscopic change compared with E-NO· alone [1]: no significant EPR spectroscopic change

N[C@@H](Cc1ccc(O)c([N+](=O)[O-])c1)C(=O)O [compound 4, 3-nitro-L-tyrosine]
KD [2, 6]: no detectable thermal change

N[C@@H](Cc1ccc(O)c(I)c1)C(=O)O [compound 7, 3-iodo-L-tyrosine]
ratio of 1a formation among substrates 5, 6 and 7 [5]: 1 | Kd [2]: 7820 ± 180 µM

N[C@@H](Cc1ccc(O)c(F)c1)C(=O)O [compound 5, 3-fluoro-L-tyrosine]
Dehalogenation and Hydroxylation product (1a) ^16O/^16O [3, 7]: 30.3 ± 1.0% | Dehalogenation and Hydroxylation product (1a) ^16O/^18O [3, 7]: 69.7% | Hydroxylation product ^16O/^16O [3, 7]: 15.5 ± 0.2% | Hydroxylation product ^16O/^18O [3, 7]: 84.5% | Dehalogenation and Hydroxylation product (1a) ^16O/^18O [3, 10]: 69.7 ± 1.0% | Hydroxylation product ^16O/^18O [3, 10]: 84.5 ± 0.2% | Dehalogenation and Hydroxylation product (1a) ^16O/^16O [3, 8]: 36.2% | Dehalogenation and Hydroxylation product (1a) ^16O/^18O [3, 8]: 51.5% | Dehalogenation and Hydroxylation product (1a) ^18O/^18O [3, 8]: 12.3% | Hydroxylation product ^16O/^16O [3, 8]: 57.3% | Hydroxylation product ^16O/^18O [3, 8]: 35.8% | Hydroxylation product ^18O/^18O [3, 8]: 6.9% | Dehalogenation and Hydroxylation product (1a) ^16O/^16O [3, 11]: 36.2 ± 0.9% | Dehalogenation and Hydroxylation product (1a) ^16O/^18O [3, 11]: 51.5 ± 0.7% | Dehalogenation and Hydroxylation product (1a) ^18O/^18O [3, 11]: 12.3 ± 1.2% | Hydroxylation product ^16O/^16O [3, 11]: 57.3 ± 1.6% | Hydroxylation product ^16O/^18O [3, 11]: 35.8 ± 1.6% | Hydroxylation product ^18O/^18O [3, 11]: 6.9 ± 0.7% | ratio of 1a formation among substrates 5, 6 and 7 [5]: 4.5 | Kd [2]: 22.2 ± 1.1 µM | binding affinity weaker than the native substrate ([2]; KD of analog versus L-tyrosine (1)): around 16 fold | rate of oxygen formation [4]: ~10 min⁻¹

CC(C)(C)OC(=O)N[C@@H](Cc1ccc(O)cc1)C(=O)O [N-boc-L-tyrosine]
EPR spectroscopic change compared with E-NO· alone [1]: no significant EPR spectroscopic change
